Laboratory results reported in ChEMBL document CHEMBL4513216, “Probing the Open Global Health Chemical Diversity Library for Multistage-Active Starting Points for Next-Generation Antimalarials” (ACS Infect Dis, 2020).

assay: Toxicity liver stage against HepG2, at 10uM; format: cell-based; parameters: test concentration 10 uM, cell line HepG2-A16-CD81EGFP; settings: human, HepG2-A16-CD81EGFP cells; read-out: INHIBITION
Procedure, shortened: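 Uninfected HepG2-A16-CD81EGFP cells, 3 × 10^3 per well, 1536-well, plated on prespotted compound at 10 μM final, parasite-free screening media added to match infected plates; puromycin 10 μM positive, DMSO 0.5% negative; run in parallel with 48 h PbLuc assay at 37 °C, 5% CO2; viability by CellTiter-Glo luminescence, normalized to controls.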

SMILES	cytotoxicity at 10 µM [%]
COC(=O)Cn1c(C)cc(=O)n2nc(-c3cccs3)nc12	8.74
O=C(NCCCN1CCOCC1)c1ccc(-n2ccc3ccccc32)s1	-3.42
COc1cc(CN2CCCCCC2c2cccs2)cc(OC)c1OC (stereo not drawn)	33.3
Cc1cc(Cl)ccc1-n1ncc(C(=O)N(C)CCc2ccccn2)c1N	-7.3
O=C(O)c1cc(S(=O)(=O)Nc2cnn(C3CCOCC3)c2)ccc1F	-10.9
CC(C)NC(=O)N1CCCC2(CC(C(=O)Nc3ccccc3)=NO2)C1 (stereo not drawn)	-3.36
COCC(=O)N1Cc2nccn2CC(COc2cccnc2)C1 (stereo not drawn)	5.41
Cc1ccc(C)c(NC(=O)Nc2c[nH]c(=O)[nH]c2=O)c1	0.0452
CCCc1nc(NCCCOC)c2c(n1)c(C)nn2CC	24.6
CNC(=O)CCc1cc(C2CCCN2C(=O)CO)nc(C)n1 (stereo not drawn)	-0.785
CC(C)N1CC(c2ccnc(Nc3nccs3)n2)C1	1.18
Cc1ccc(OCCN2CCC(c3nc(C)n4c(C)csc34)CC2)cc1	1.94
CC(C(=O)N1CCOCC1)n1nc(-c2cccs2)cc(N)c1=O (stereo not drawn)	8.74
CN(C)C(=O)C1CN(c2ccncn2)CCN(C2CCOCC2)C1 (stereo not drawn)	-0.621
O=C(CCn1c(C(F)(F)F)cc2cccnc21)N1CCC(O)CC1	-28.5
COc1ccccc1C1=NOC(CC2(C(=O)O)CCOCC2)C1 (stereo not drawn)	-9.9
CC(=O)N1CCC(c2cnc(-c3c(C)nn(C)c3C)cn2)CC1	-33.6
Cc1ncc(CNC(=O)CCc2cccs2)c(C2CCCN2C)n1 (stereo not drawn)	-9.72
CCCN(C(=O)c1cnccn1)c1nc2c(s1)CCc1c-2cnn1C	-16.7
C=Cc1ccc(CN2CCCC3(CNC(=O)c4ccccc4O3)C2)cc1 (stereo not drawn)	-22.6
CS(=O)(=O)N1CCCC(Cc2cncc(Br)c2)CC1 (stereo not drawn)	2.16
Cc1ncc(C(=O)N2CCCC(Cc3nccs3)C2)cn1 (stereo not drawn)	-2.03
O=C1Nc2ccccc2CNC12CCN(CC1CCNC1)CC2 (stereo not drawn)	6.61

SMILES	cytotoxicity at 10 µM [%]
CC(O)CNC(=O)Nc1ccc(Br)cc1Br (stereo not drawn)	-1.45
CN1CCOC(C(=O)N(C)c2ccc3c(c2)CCO3)C1 (stereo not drawn)	-45.4
CCCS(=O)(=O)NC(C)c1cccc(-n2cccn2)c1 (stereo not drawn)	3.65
COc1ccc(CNC(=O)c2ccoc2CN2CCNC(=O)C2)cc1	6.41
NC(c1ccccc1)c1ccc(OC(F)F)cc1 (stereo not drawn)	1.79
Cc1ccc(CN(C)C(=O)NCC(=O)NC(C)(C)C)s1	0.136
Cc1ccc(CN(C)C(=O)NCC(C)(C)CCS(C)(=O)=O)s1	6.24
Cc1nc(CC2CCCN(Cc3nc(N)c4ccccc4n3)C2)no1 (stereo not drawn)	-41.3
N#CCCN(Cc1ccco1)C(=O)CN1CCCC1c1cccs1 (stereo not drawn)	-2.56
COCCOc1ccc(NC(=O)N(CCCO)CC(C)(C)C)cn1	-7.85
COc1ccc(CCCC(=O)NCc2c(C)noc2C)cc1F	-6.35
COc1c(CNCc2ccc(N3CCOCC3)cc2)c(C)nn1C	2.1
Cc1ccc(F)cc1NC(=O)CNc1cccc2c1CCCC2	4.33
Cc1nn(C)c(N(C)C)c1CNCc1cnn(Cc2ccccc2)c1	-5.6
COc1cc(C(=O)N(CCC#N)Cc2ccccn2)ccc1C	11.3
CCOCCC(=O)NC1(c2cccc(Br)c2)CC1	7.53
CC(C)(C)c1nnc(CN2CCN(C(=O)N3CCCCC3)CC2)o1	2.44
CN(C)c1ccc(C(=O)N(CCO)CC2CC2)c(F)c1	5.25
COCCN(Cc1cccnc1)S(=O)(=O)c1cccc(F)c1F	-1.89
CC(C)c1n[nH]c(C2CN(C(=O)c3cc(C4CC4)on3)CCO2)n1 (stereo not drawn)	-1.7
O=C(C1CC=CC1)N1CCC2(CC1)OCCO2	6.9
CC(C)CC(=O)NCCCn1cncn1	-18.9
CNS(=O)(=O)CCCN1CCN(C(C)c2cccnc2)CC1 (stereo not drawn)	-10.7

SMILES	cytotoxicity at 10 µM [%]
COc1ccc(CCNC(=O)CC(NC(N)=O)c2ccccc2)cc1 (stereo not drawn)	2.19
N#Cc1cc(N2CCC(S(N)(=O)=O)CC2)c2ccccc2n1	-5.03
O=c1[nH]c2csnc2c(=O)n1Cc1ccc(Br)cc1	5.41
CS(=O)(=O)Cc1ccc(C(=O)NCc2ccc(Cl)cc2Cl)cc1	-47.6
O=C1C(Nc2ccc3nccnc3n2)CCN1c1ccccc1 (stereo not drawn)	0.562
Cc1nccn1C1CCCN(C(=O)Cn2ccc(=O)n(C)c2=O)C1 (stereo not drawn)	-5.17
O=C(CCCNC(=O)C1CCCO1)Nc1ccc(Cl)cc1 (stereo not drawn)	13.2
CN(CCOc1cccc(CNC(=O)C2CC2)c1)C1CCOCC1	-7.12
CCc1nc(CN2CCCC(N(C)Cc3cnn(C)c3)C2)no1 (stereo not drawn)	-14.5
CCc1nccn1C1CCCN(C(=O)c2cnc3ccccc3n2)C1 (stereo not drawn)	-4.61
Cc1cccc(N2CCN(CCCNC(=O)c3nccn3C)CC2)c1	-0.679
O=c1cc(CN2CCCC2)nc2n1CCCN(S(=O)(=O)C1CC1)C2	-3.56
Cc1ccsc1C(=O)N1CCc2ncc(Cn3cccn3)n2CC1	-108
O=c1c(-c2ccnc(NC3CCCCC3)n2)cnc2sc(Cl)cn12	-6.22
CC(C)Nc1ncc(-c2csc(NC(=O)C[C@H]3COCCN3)n2)cn1	-8.69
CCCN1CCCn2nc(CNS(=O)(=O)c3cnn(CC)c3)cc2C1	-7.23
O=C(O)[C@@H]1CN(Cc2cnc(C3CCCCC3)nc2)C[C@H]1C1CC1	-10
Cc1nn(C)c(C)c1CN(C)C(=O)c1cccc(CCC(C)(C)O)c1	3.13
CN(Cc1nc(CC2CC2)no1)CC1COc2ccccc2O1 (stereo not drawn)	-3.89
Cc1ccc(OC2(C(=O)O)CCN(C(=O)c3ccccc3F)CC2)cn1	2.75
CCC(NC1Cc2ccccc2C1)c1ccc(S(C)(=O)=O)cc1 (stereo not drawn)	-2.02
O=C(CCc1cc(Cl)no1)N1CCCCC1CCn1ccnc1 (stereo not drawn)	-1.83
Cc1cc2ccccc2n1CCC(=O)N1CCC2(CC1)CNC(=O)C2	0.105

SMILES	cytotoxicity at 10 µM [%]
CCN(CC1=CCN(C)CC1)C(=O)CCOC	5.09
O=C1CCN(Cc2cnc3c(-c4ccccc4)cnn3c2)CCN1	11
O=C(NCCc1ccccc1)c1cn(CCNCc2cccnc2)nn1	-2.68
CCc1nc2c(N3CCCC(c4nccn4CCOC)C3)ncnc2o1 (stereo not drawn)	-11.2
Cc1cc(C(F)(F)F)nc(CNC(=O)CCC2CCCN(C)C2)n1 (stereo not drawn)	-53.9
Cc1cccc(C(C(=O)NCC2(O)CCCCC2)N(C)C)c1 (stereo not drawn)	-8.82
CC(C)CCC(=O)N1CCC(c2nnc(CN(C)CCO)n2C)CC1	0.832
CCc1nccn1CCC(=O)N1CC[C@H](CO)[C@H](O)C1	-1.2
NCCn1cc(C(=O)NCc2ccccc2Cn2cccn2)nn1	3.41
COc1ccc(C(C(=O)O)N2CCN(C3CCCCC3)CC2)cc1OC (stereo not drawn)	-4.89
CCN(CC)C(=O)c1c(Br)cnn1CC	2.63
Cc1nc(C(=O)N2CCCC(c3cccc(-n4ccnc4)n3)C2)co1 (stereo not drawn)	8.31
CN(C)Cc1ccnc(C2CCCN2Cc2cc[nH]n2)n1 (stereo not drawn)	-0.902
CCN(CC)C(=O)c1ccc(CNc2cncc(-n3cccn3)n2)cc1	7.18
Cc1cn2c(n1)CCC(NC(=O)CCCn1cncn1)C2 (stereo not drawn)	-9.12
CC(C)Oc1ccc(CNC(=O)NCc2ccncc2)cc1F	-18.3
Cc1cnn(CC2CN(CC(=O)Nc3nccs3)CCO2)c1 (stereo not drawn)	-7.51
CNc1cc(N2CCCC2CNCc2csc(C)n2)ncn1 (stereo not drawn)	-9.71
Cc1ccc(C(=O)N2CCC(Oc3ccccc3)CC2)c(=O)[nH]1	-1.01
CC(C)Oc1ccc(C(=O)NCc2ccc3c(c2)CCCN3C)cn1	-6.63
CC(C)c1nc(CN(C)C2CCN(CCn3cc(C#N)cn3)C2)no1 (stereo not drawn)	-6.29
CCn1nc2c(cc1=O)CN(CC(=O)Nc1nncs1)CC2	-0.284
Cc1cnn(CC2CCCN2C(=O)c2cc3ccccc3c(=O)[nH]2)c1 (stereo not drawn)	-4.77

SMILES	cytotoxicity at 10 µM [%]
O=C(CCc1ccccc1)N1CCCCC1Cn1cccn1 (stereo not drawn)	3.78
CCc1nnc2n1CCN(CCC(=O)Nc1cc(C)on1)C2	4.23
CN(Cc1ccco1)C(=O)[C@H]1CSCN1C(=O)OC(C)(C)C	-8.97
CNc1nc(CNC(=O)Nc2cccc(-c3nnco3)c2)cs1	-5.26
Cc1cc(CN(C)C(=O)NC2CCCN(c3ncccn3)C2)no1 (stereo not drawn)	-7.26
Cc1ncc(CN(C)C2CCCN(Cc3noc(C4CC4)n3)C2)s1 (stereo not drawn)	-13.5
c1ncn(CC2CCCN(Cc3nc(C4CC4)no3)C2)n1 (stereo not drawn)	-12.9
CC(=O)NC(C)(C)C(=O)Nc1ncc(Cc2ccc(C)c(F)c2)s1	0.987
O=C(NCCOCC(F)(F)F)c1ccc(-c2ccco2)[nH]c1=O	-8.5
Cc1ccc(N2CCCC(NCc3cccc4c3OCCO4)C2)nn1 (stereo not drawn)	-1.69
Cc1cc(C)n(C2CCCN(C(=O)C3=NN(C)C(=O)CC3)C2)n1 (stereo not drawn)	-9.21
O=C(CCNc1ncccn1)NCCc1ccn(-c2ccccc2)n1	0.914
c1cc(CN2Cc3nnn(CC4CC4)c3C(COCC3CC3)C2)co1 (stereo not drawn)	-0.336
Cc1nc(CN2C(=O)CCC23CCN(Cc2cccn2C)CC3)cs1	0.676
Cc1ccc(-c2ccc(CC3NCCN(C)C3=O)cc2)cc1 (stereo not drawn)	-25
Cn1nnc2c1C(COCc1cccnc1)CN(Cc1ccoc1)C2 (stereo not drawn)	-2.55
CC(=O)N1CCC2(CC1)CNc1c(F)cccc12	4.79
CC(C)Cn1cc2nc(N)[nH]cc-2c1=O	5.26
COc1ccc(-c2ncccc2C(=O)N2C[C@@H]3CC[C@H]2C3)cn1	6.42
Cc1[nH]c2cc(C3CCN(C(=O)c4ccccn4)CC3)nn2c(=O)c1C	0.636
Cc1nnsc1CN1C[C@@H]2CC[C@H]1CN(Cc1ccc(F)cc1)C2	-7.44
